Assays:
Test in all cases: NCI-60 single-dose antiproliferative screen
Type in all cases: cell-based
[1] = system: SW-620; settings: Homo sapiens, SW-620, 48 h, read-out: growth percent
Outline: (§1)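 Cells grown in RPMI 1640 with 5% FBS and 2 mM L-glutamine, plated and held 24 h at 37 °C; time-zero plates TCA-fixed. DMSO stocks were diluted in gentamicin-containing medium to a final 10^-5 M, with a DMSO-only control. Exposure 48 h, 5% CO2. Adherent cells TCA-fixed 1 h at 4 °C, stained with 0.4% SRB, solubilised in 10 mM Trizma base, read at 515 nm. Growth percent derived from ODtzero, ODtest and ODctrl.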

[2] = system: SF-295; settings: Homo sapiens, SF-295, 48 h, read-out: growth percent
Outline: (§2)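 NCI-60 protocol. Lines were grown in RPMI 1640 with 5% FBS and 2 mM L-glutamine, plated and incubated 24 h at 37 °C; time-zero plates were TCA-fixed. The test compound was dissolved in DMSO, diluted in medium with 50 μg/mL gentamicin and given once at a final 10^-5 M (DMSO control) for 48 h. Cells were fixed with cold TCA (1 h, 4 °C) and stained with 0.4% SRB in 1% acetic acid for 10 min. Dye was dissolved in 10 mM Trizma base and read at 515 nm. Growth percent was calculated from time-zero, test and control ODs.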

[3] = system: DU-145; settings: Homo sapiens, DU-145, 48 h, read-out: growth percent
Outline: as §2

[4] = system: SN12C; settings: Homo sapiens, 48 h, read-out: growth percent
Outline: as §1

[5] = system: MCF-7; settings: Homo sapiens, MCF7, 48 h, read-out: growth percent
Outline: as §2

[6] = system: CAKI-1; settings: Homo sapiens, CAKI-1, 48 h, read-out: growth percent
Outline: as §2

[7] = system: MDA-MB-468; settings: Homo sapiens, MDA-MB-468, 48 h, read-out: growth percent
Outline: as §2

[8] = system: UACC-62; settings: Homo sapiens, UACC-62, 48 h, read-out: growth percent
Outline: as §1

[9] = system: COLO205; settings: Homo sapiens, COLO 205, 48 h, read-out: growth percent
Outline: as §2

[10] = system: NCI-H322M; settings: Homo sapiens, 48 h, read-out: growth percent
Outline: as §2

[11] = system: NCI-H23; settings: Homo sapiens, NCI-H23, 48 h, read-out: growth percent
Outline: as §2

[12] = system: MOLT-4; settings: Homo sapiens, MOLT-4, 48 h, read-out: growth percent
Outline: as §2

[13] = system: IGROV1; settings: Homo sapiens, IGROV-1, 48 h, read-out: growth percent
Outline: as §2

[14] = system: HCC-2998; settings: Homo sapiens, HCC 2998, 48 h, read-out: growth percent
Outline: as §2

[15] = system: NCI-H226; settings: Homo sapiens, NCI-H226, 48 h, read-out: growth percent
Outline: as §2

[16] = system: T-47D; settings: Homo sapiens, T47D, 48 h, read-out: growth percent
Outline: as §1

[17] = system: HOP-62; settings: Homo sapiens, HOP-62, 48 h, read-out: growth percent
Outline: as §2

[18] = system: SR; settings: Homo sapiens, 48 h, read-out: growth percent
Outline: as §1

[19] = system: KM12; settings: Homo sapiens, KM12, 48 h, read-out: growth percent
Outline: as §2

[20] = system: TK-10; settings: Homo sapiens, TK-10, 48 h, read-out: growth percent
Outline: as §1

[21] = system: NCI-H522; settings: Homo sapiens, NCI-H522, 48 h, read-out: growth percent
Outline: as §2

[22] = system: SK-OV-3; settings: Homo sapiens, SK-OV-3, 48 h, read-out: growth percent
Outline: as §1

[23] = system: NCI-H460; settings: Homo sapiens, NCI-H460, 48 h, read-out: growth percent
Outline: as §2

[24] = system: CCRF-CEM; settings: Homo sapiens, 48 h, read-out: growth percent
Outline: as §2

[25] = system: A549/ATCC; settings: Homo sapiens, A549, 48 h, read-out: growth percent
Outline: as §2

[26] = system: RPMI-8226; settings: Homo sapiens, RPMI-8226, 48 h, read-out: growth percent
Outline: as §2

[27] = system: HS 578T; settings: Homo sapiens, 48 h, read-out: growth percent
Outline: as §2

[28] = system: RXF 393; settings: Homo sapiens, RXF 393, 48 h, read-out: growth percent
Outline: as §2

[29] = system: SNB-19; settings: Homo sapiens, SNB-19, 48 h, read-out: growth percent
Outline: as §1

[30] = system: UACC-257; settings: Homo sapiens, UACC-257, 48 h, read-out: growth percent
Outline: as §1

[31] = system: MDA-MB-435; settings: Homo sapiens, MDA-MB-435, 48 h, read-out: growth percent
Outline: as §2

[32] = system: HT29; settings: Homo sapiens, HT-29, 48 h, read-out: growth percent
Outline: as §2

[33] = system: UO-31; settings: Homo sapiens, UO-31, 48 h, read-out: growth percent
Outline: as §1

[34] = system: SF-539; settings: Homo sapiens, SF-539, 48 h, read-out: growth percent
Outline: as §1

[35] = system: SF-268; settings: Homo sapiens, SF-268, 48 h, read-out: growth percent
Outline: as §2

[36] = system: SK-MEL-2; settings: Homo sapiens, SK-MEL-2, 48 h, read-out: growth percent
Outline: as §1

| SMILES | activity at 10 µM [1] [%] | activity at 10 µM [2] [%] | activity at 10 µM [3] [%] | activity at 10 µM [4] [%] | activity at 10 µM [5] [%] | activity at 10 µM [6] [%] | activity at 10 µM [7] [%] | activity at 10 µM [8] [%] | activity at 10 µM [9] [%] | activity at 10 µM [10] [%] | activity at 10 µM [11] [%] | activity at 10 µM [12] [%] | activity at 10 µM [13] [%] | activity at 10 µM [14] [%] | activity at 10 µM [15] [%] | activity at 10 µM [16] [%] | activity at 10 µM [17] [%] | activity at 10 µM [18] [%] | activity at 10 µM [19] [%] | activity at 10 µM [20] [%] | further results |
| --- | --- | --- | --- | --- | --- | --- | --- | --- | --- | --- | --- | --- | --- | --- | --- | --- | --- | --- | --- | --- | --- |
| COc1cc(CNC(=O)CCCC/C=C/C(C)C)ccc1OCc1cn(-c2ccc([N+](=O)[O-])cc2)nn1 [14e, (E)-N-(3-Methoxy-4-((1-(4-nitrophenyl)-1H-1,2,3-triazol-4-yl)methoxy)benzyl)-8methylnon-6-enamide] | 99.8 | 89 | 105 | 91.7 | 83.5 | 90.7 | 77.4 | 69.3 | 118 | 97.9 | 83.2 | 79.3 | 90.4 | 108 | 89.6 | 64 | 80.9 | 62.2 | 90 | 92.7 | activity at 10 µM [21]: 78.2%; activity at 10 µM [22]: 76.7%; activity at 10 µM [23]: 99.8%; activity at 10 µM [24]: 84.9%; activity at 10 µM [25]: 84.1%; activity at 10 µM [26]: 61.8%; activity at 10 µM [27]: 95.8%; activity at 10 µM [28]: 99.7%; activity at 10 µM [29]: 97.4%; activity at 10 µM [30]: 82.6%; activity at 10 µM [31]: 99.7%; activity at 10 µM [32]: 98.1%; activity at 10 µM [33]: 60.6%; activity at 10 µM [34]: 104%; activity at 10 µM [35]: 86.1%; activity at 10 µM [36]: 92% |
| COc1cc(CNC(=O)CCCC/C=C/C(C)C)ccc1OCc1cn(-c2cccc([N+](=O)[O-])c2)nn1 [14f, (E)-N-(3-Methoxy-4-((1-(3-nitrophenyl)-1H-1,2,3-triazol-4-yl)methoxy)benzyl)-8-methylnon-6-enamide] | 97.4 | 104 | 109 | 89.5 | 74.1 | 81.7 | 72.3 | 70 | 107 | 94.1 | 88 | 86.6 | 89.4 | 101 | 90.9 | 72.3 | 97.4 | 78.4 | 91.2 | 105 | activity at 10 µM [21]: 82.6%; activity at 10 µM [22]: 93.5%; activity at 10 µM [23]: 91.8%; activity at 10 µM [24]: 90.2%; activity at 10 µM [25]: 92%; activity at 10 µM [26]: 65.9%; activity at 10 µM [27]: 90.8%; activity at 10 µM [28]: 92.7%; activity at 10 µM [29]: 68.2%; activity at 10 µM [30]: 94.4%; activity at 10 µM [31]: 101%; activity at 10 µM [32]: 88.9%; activity at 10 µM [33]: 74.7%; activity at 10 µM [34]: 94.4%; activity at 10 µM [35]: 92.2%; activity at 10 µM [36]: 88.4% |
| COc1cc(CNC(=O)CCCC/C=C/C(C)C)ccc1OCc1cn(-c2ccc(C(F)(F)F)cc2)nn1 [14g, (E)-N-(3-Methoxy-4-((1-(4-(trifluoromethyl)phenyl)-1H-1,2,3-triazol-4-yl)methoxy)benzyl)-8-methylnon-6-enamide] | 41.3 | 90.9 | 62.2 | 65.6 | 80.7 | 85.8 | 70.2 | 84.3 | 72.6 | 96.2 | 94.6 | 80.3 | 58.7 | 94.8 | 53.6 | 84.5 | 64.6 | 70.4 | 81.2 | 20.4 | activity at 10 µM [21]: 75.6%; activity at 10 µM [22]: 91.3%; activity at 10 µM [23]: 16.7%; activity at 10 µM [24]: 68.8%; activity at 10 µM [25]: 49%; activity at 10 µM [26]: 53.4%; activity at 10 µM [27]: 70.7%; activity at 10 µM [28]: 90.2%; activity at 10 µM [29]: 76.1%; activity at 10 µM [30]: 98.2%; activity at 10 µM [31]: 107%; activity at 10 µM [32]: 79%; activity at 10 µM [33]: 92.8%; activity at 10 µM [34]: 81.9%; activity at 10 µM [35]: 87.8%; activity at 10 µM [36]: 95.1% |
| COc1cc(CNC(=O)CCCC/C=C/C(C)C)ccc1OCc1cn(-c2ccc(F)cc2)nn1 [14h, (E)-N-(4-((1-(4-Fluorophenyl)-1H-1,2,3-triazol-4-yl)methoxy)-3-methoxybenzyl)-8-methylnon-6-enamide] | 91 | 90.5 | 96.1 | 82.4 | 89.3 | 88.4 | 68.2 | 71.9 | 120 | 91.8 | 81.4 | 82.6 | 97 | 110 | 74.2 | 73.8 | 84.1 | 76.7 | 94.5 | 103 | activity at 10 µM [21]: 70.2%; activity at 10 µM [22]: 86.4%; activity at 10 µM [23]: 75.7%; activity at 10 µM [24]: 79.7%; activity at 10 µM [25]: 84.3%; activity at 10 µM [26]: 68.4%; activity at 10 µM [27]: 77.7%; activity at 10 µM [28]: 95.3%; activity at 10 µM [29]: 81.3%; activity at 10 µM [30]: 90.2%; activity at 10 µM [31]: 98.8%; activity at 10 µM [32]: 106%; activity at 10 µM [33]: 86%; activity at 10 µM [34]: 92.2%; activity at 10 µM [35]: 87.2%; activity at 10 µM [36]: 111% |
